organism: Rattus norvegicus; assay: Displacement of [3H]flunitrazepam from GABAA receptor in rat cortical membrane assessed as [3H]flunitrazepam binding at 100 uM after 90 mins by scintillation counting; type: cell membranes
Method in brief: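 Rat frontal cortex membranes (sucrose homogenate, ultracentrifuged pellets in 50 mM Tris-HCl pH 7.4), 0.3 mg protein per tube, incubated 90 min at 4 °C with 1 nM [3H]flunitrazepam ± 100 μM test compound (final; benzyl-sugar analogues from ethanol stock). Nonspecific binding with 100 μM flumazenil. Rapid GF/B filtration, ice-cold buffer washes, scintillation counting; expressed as % specific binding; three independent experiments in triplicate.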

Going from `CN1C(=O)[C@@H]2CCCN2C(=O)c2cc([N+](=O)[O-])ccc21` to `CN1C(=O)[C@H]2CCCN2C(=O)c2cc([N+](=O)[O-])ccc21`, the Activity rises from 63.4% to 80.2%.

Compared with `O=C1Nc2ccccc2C(=O)N2C[C@]3(C[C@H]12)O[C@H](COCc1ccccc1)[C@@H](OCc1ccccc1)[C@@H]3OCc1ccccc1`, `O=C1Nc2ccccc2C(=O)N2C[C@@]3(C[C@@H]12)O[C@@H](COCc1ccccc1)[C@H](OCc1ccccc1)[C@H]3OCc1ccccc1` is lower in Activity: 112% for the first, 96.3% for the second.

First: CN1C(=O)[C@@H]2C[C@]3(CN2C(=O)c2ccccc21)O[C@@H](CO)[C@H](O)[C@H]3O
Second: CN1C(=O)[C@H]2C[C@@]3(CN2C(=O)c2ccccc21)O[C@H](CO)[C@@H](O)[C@@H]3O
The Activity of the first is higher: 112% for the first, 93% for the second.

First: CN1C(=O)[C@H]2C[C@@]3(CN2C(=O)c2cc(N)ccc21)O[C@H](CO)[C@@H](O)[C@@H]3O
Second: CN1C(=O)[C@@H]2C[C@]3(CN2C(=O)c2cc(N)ccc21)O[C@@H](CO)[C@H](O)[C@H]3O
The Activity of the first is lower: 70.6% for the first, 83.5% for the second.

Going from `CN1C(=O)[C@@H]2C[C@]3(CN2C(=O)c2cc(Cl)ccc21)O[C@@H](CO)[C@H](O)[C@H]3O` to `CN1C(=O)[C@H]2C[C@@]3(CN2C(=O)c2cc(Cl)ccc21)O[C@H](CO)[C@@H](O)[C@@H]3O`, the Activity falls from 77% to 73.7%.

Compared with `Nc1ccc2c(c1)C(=O)N1C[C@]3(C[C@@H]1C(=O)N2)O[C@H](CO)[C@@H](O)[C@@H]3O`, `Nc1ccc2c(c1)C(=O)N1C[C@@]3(C[C@H]1C(=O)N2)O[C@@H](CO)[C@H](O)[C@H]3O` is lower in Activity: 80.2% for the first, 73.9% for the second.

First: CN1C(=O)[C@H]2C[C@@]3(CN2C(=O)c2cc(Cl)ccc21)O[C@H](COCc1ccccc1)[C@@H](OCc1ccccc1)[C@@H]3OCc1ccccc1
Second: CN1C(=O)[C@@H]2C[C@]3(CN2C(=O)c2cc(Cl)ccc21)O[C@@H](COCc1ccccc1)[C@H](OCc1ccccc1)[C@H]3OCc1ccccc1
The Activity of the first is higher: 92.9% for the first, 82.3% for the second.

Compared with `CN1C(=O)[C@@H]2C[C@]3(CN2C(=O)c2cc([N+](=O)[O-])ccc21)O[C@@H](COCc1ccccc1)[C@H](OCc1ccccc1)[C@H]3OCc1ccccc1`, `CN1C(=O)[C@H]2C[C@@]3(CN2C(=O)c2cc([N+](=O)[O-])ccc21)O[C@H](COCc1ccccc1)[C@@H](OCc1ccccc1)[C@@H]3OCc1ccccc1` is lower in Activity: 82.8% for the first, 74.9% for the second.

First: CN1C(=O)[C@H]2C[C@@]3(CN2C(=O)c2ccccc21)O[C@H](COCc1ccccc1)[C@@H](OCc1ccccc1)[C@@H]3OCc1ccccc1
Second: CN1C(=O)[C@@H]2C[C@]3(CN2C(=O)c2ccccc21)O[C@@H](COCc1ccccc1)[C@H](OCc1ccccc1)[C@H]3OCc1ccccc1
The Activity of the first is lower: 96.4% for the first, 106% for the second.

First: O=C1Nc2ccc([N+](=O)[O-])cc2C(=O)N2C[C@@]3(C[C@@H]12)O[C@@H](COCc1ccccc1)[C@H](OCc1ccccc1)[C@H]3OCc1ccccc1
Second: O=C1Nc2ccc([N+](=O)[O-])cc2C(=O)N2C[C@]3(C[C@H]12)O[C@H](COCc1ccccc1)[C@@H](OCc1ccccc1)[C@@H]3OCc1ccccc1
The Activity of the first is lower: 69.6% for the first, 101% for the second.

Going from `O=C1Nc2ccccc2C(=O)N2CCC[C@H]12` to `O=C1Nc2ccccc2C(=O)N2CCC[C@@H]12`, the Activity falls from 97% to 95.5%.

Going from `CN1C(=O)[C@@H]2C[C@]3(CN2C(=O)c2cc(Br)ccc21)O[C@@H](CO)[C@H](O)[C@H]3O` to `CN1C(=O)[C@H]2C[C@@]3(CN2C(=O)c2cc(Br)ccc21)O[C@H](CO)[C@@H](O)[C@@H]3O`, the Activity rises from 82.2% to 84.2%.

First: O=C1Nc2ccccc2C(=O)N2C[C@]3(C[C@H]12)O[C@H](CO)[C@@H](O)[C@@H]3O
Second: O=C1Nc2ccccc2C(=O)N2C[C@@]3(C[C@@H]12)O[C@@H](CO)[C@H](O)[C@H]3O
The Activity of the first is lower: 78.2% for the first, 110% for the second.

First: CN1C(=O)[C@H]2C[C@@]3(CN2C(=O)c2cc(Br)ccc21)O[C@H](COCc1ccccc1)[C@@H](OCc1ccccc1)[C@@H]3OCc1ccccc1
Second: CN1C(=O)[C@@H]2C[C@]3(CN2C(=O)c2cc(Br)ccc21)O[C@@H](COCc1ccccc1)[C@H](OCc1ccccc1)[C@H]3OCc1ccccc1
The Activity of the first is higher: 111% for the first, 93.2% for the second.
